Columns and labels:
mammalian actin = mammalian actin (Oryctolagus cuniculus, UniProt P68135); assay: Pyrene fluorescence actin polymerization assay; type: biochemical; conditions: for inhibition at 10 µM: read-out: Inhibition of mammalian actin polymerization at 10 μM; for inhibition at 100 µM: read-out: Inhibition of mammalian actin polymerization at 100 μM; for Inhibition of mammalian actin polymerization at 10 μM: 10 μM compound
Summary of the method: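 Actin was 5% pyrene-labelled, held in Ca buffer G (2 mM Tris pH 8, 0.2 mM ATP). It was converted to the Mg2+ form (final 1 mM EGTA, 0.1 mM MgCl2) for 2 min at room temperature. Actin at 2.5 μM final was preincubated 1 min with compound in DMSO; latrunculin B was the positive control. Polymerisation was started with KCl 50 mM, imidazole 10 mM pH 7, MgCl2 1 mM, EGTA 1 mM. Pyrene fluorescence (ex 365/em 407 nm) was read every 15 s for 90 min, in triplicate.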

T. gondii parasites = assay: Invasion inhibition assay of T. gondii into host fibroblast cells; type: cell-based, Toxoplasma gondii
Summary of the method: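 Type I RH strain, clone 2F, expressing E. coli β-galactosidase. Compound came from a 10 mM DMSO stock diluted in medium with 1% DMSO, which was also the vehicle control. Parasites were preincubated with compound for 20 min at room temperature. Then 5 × 10^2 parasites/well were added to confluent human foreskin fibroblasts in DMEM/10% FBS, centrifuged ~300g for 5 min, and cultured at 37°C, 5% CO2. EC50 from a variable-slope sigmoidal fit; three experiments, each in triplicate.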

Row | SMILES | inhibition at 10 µM (mammalian actin) [%] | inhibition at 100 µM (mammalian actin) [%] | further results
1 | COc1ccc(CN2C(=O)SC[C@H]2C2(OC)CC(OC(=O)c3ccccc3-c3cccs3)CCO2)cc1 (stereo partly drawn) [Compound 15, 2-Methoxy-2-((R)-3-(4-methoxybenzyl)-2-oxothiazolidin-4-yl)tetrahydro-2H-pyran-4-yl 2-(thiophen-2-yl)benzoate] | < 10 | < 10 | –
2 | COc1ccc(CN2C(=O)SC[C@H]2C2(OC)CC(OC(=O)c3ccccc3-c3cccc4ccccc34)CCO2)cc1 (stereo partly drawn) [Compound 17, 2-Methoxy-2-((R)-3-(4-methoxybenzyl)-2-oxothiazolidin-4-yl)tetrahydro-2H-pyran-4-yl 2-(naphthalen-1-yl)benzoate] | < 10 | < 10 | –
3 | COc1ccc(CN2C(=O)SC[C@H]2C2(OC)CC(OC(=O)c3ccccc3C3=CCCCC3)CCO2)cc1 (stereo partly drawn) [Compound 16, 2-Methoxy-2-((R)-3-(4-methoxybenzyl)-2-oxothiazolidin-4-yl)tetrahydro-2H-pyran-4-yl 2',3',4',5'-tetrahydro-[1,1'-biphenyl]-2-carboxylate] | < 10 | < 10 | –
4 | COc1ccc(CN2C(=O)SC[C@H]2C2(OC)CC(OC(=O)c3ccccc3I)CCO2)cc1 (stereo partly shown) [Compound 14, 2-Methoxy-2-(3-(4-methoxybenzyl)-2-oxothiazolidin-4-yl)tetrahydro-2H-pyran-4-yl 2-iodobenzoate] | < 10 | < 10 | –
5 | C/C1=C/C(=O)O[C@@H]2C[C@@H](CC[C@H](C)/C=C\CC1)O[C@@](O)([C@@H]1CSC(=O)N1)C2 [Latrunculin B, latrunculin B, reference compound] | – | – | Inhibition of mammalian actin polymerization at 10 μM (mammalian actin; 2.5 μM actin, pyrene fluorescence): 100%; Inhibition of mammalian actin polymerization at 10 μM (mammalian actin; 2.5 μM actin, pyrene fluorescence, listed as latrunculin B): 100%; Inhibition of mammalian actin polymerization at 100 μM (mammalian actin; 100 μM compound, 2.5 μM actin, pyrene fluorescence): 100%
6 | COc1ccc(CN2C(=O)SC[C@H]2C2(OC)CC(OC(=O)C3CCCC3)CCO2)cc1 (stereo partly drawn) [Compound 11, 2-Methoxy-2-((R)-3-(4-methoxybenzyl)-2-oxothiazolidin-4-yl)tetrahydro-2H-pyran-4-yl cyclopentanecarboxylate] | – | – | activity against T. gondii (in words) (T. gondii parasites): inactive
7 | CCCCC(=O)OC1CCOC(OC)([C@@H]2CSC(=O)N2Cc2ccc(OC)cc2)C1 (stereo partly drawn) [Compound 10, 2-Methoxy-2-((R)-3-(4-methoxybenzyl)-2-oxothiazolidin-4-yl)tetrahydro-2H-pyran-4-yl pentanoate] | – | – | activity against T. gondii (in words) (T. gondii parasites): inactive

From article PMC7224986 (Journal of medicinal chemistry, 2016)
